≈ marks a conversion by molar mass, not a printed value. Calls of active or inactive are those of the source. No cut-off for these calls is given here.
Assays:
Vasopressin V1b receptor = molecular target: T1, Vasopressin V1b receptor (Homo sapiens, UniProt P47901); experiment: Displacement of [3H]-AVP from human vasopressin V1b receptor expressed in CHO cells after 30 mins; assay type: cell-based
T1 sequence (P47901 whole entry): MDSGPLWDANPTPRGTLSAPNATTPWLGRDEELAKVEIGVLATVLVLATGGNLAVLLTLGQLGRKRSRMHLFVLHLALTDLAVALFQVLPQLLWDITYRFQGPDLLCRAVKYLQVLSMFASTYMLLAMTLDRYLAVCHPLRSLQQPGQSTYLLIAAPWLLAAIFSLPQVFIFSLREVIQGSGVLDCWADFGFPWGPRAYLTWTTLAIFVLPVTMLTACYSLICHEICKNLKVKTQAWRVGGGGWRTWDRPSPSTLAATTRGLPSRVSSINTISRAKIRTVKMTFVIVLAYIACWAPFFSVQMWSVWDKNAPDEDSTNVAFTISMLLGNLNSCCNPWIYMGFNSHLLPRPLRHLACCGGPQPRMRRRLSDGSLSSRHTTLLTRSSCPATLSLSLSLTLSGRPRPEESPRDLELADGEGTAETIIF

Vasopressin V2 receptor [1] = molecular target: T2, Vasopressin V2 receptor (Homo sapiens, UniProt P30518); experiment: Agonist activity at human vasopressin V2 receptor expressed in CHO cells assessed as cAMP accumulation after 30 mins by TR-FRET based HTRF assay; assay type: functional, cell-based
T2 sequence (P30518 whole entry): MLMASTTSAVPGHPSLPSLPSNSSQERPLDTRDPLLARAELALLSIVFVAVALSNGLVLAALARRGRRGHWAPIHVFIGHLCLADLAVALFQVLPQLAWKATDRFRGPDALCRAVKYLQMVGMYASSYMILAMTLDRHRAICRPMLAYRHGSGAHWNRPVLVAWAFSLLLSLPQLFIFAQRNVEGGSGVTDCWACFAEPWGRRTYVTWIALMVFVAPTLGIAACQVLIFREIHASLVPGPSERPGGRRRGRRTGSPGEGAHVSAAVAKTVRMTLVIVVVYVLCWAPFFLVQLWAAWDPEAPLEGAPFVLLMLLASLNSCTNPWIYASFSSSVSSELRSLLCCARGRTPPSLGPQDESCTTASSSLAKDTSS
Method in brief: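 CHO cells stably expressing human V2R, 5 × 10^3 per well on polyornithine, used 24 h after seeding. Cells lysed and cAMP read by HTRF (TR-FRET). Kact/Kinact from three independent experiments in triplicate, mean ± SEM.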

Vasopressin V1a receptor [2] = molecular target: T3, Vasopressin V1a receptor (Homo sapiens, UniProt P37288); experiment: Displacement of [3H]-AVP from human vasopressin V1a receptor expressed in CHO cells at 10 uM after 30 mins; assay type: cell-based
Method in brief: (§1)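 Human OTR, V1aR or V1bR membranes from CHO cells, [3H]-AVP displacement with compound at a single 10 μM concentration, 30 min at 30 °C in Tris-HCl pH 7.4/MgCl2/BSA buffer.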
Target sequence in this assay (P37288 whole entry, looked up): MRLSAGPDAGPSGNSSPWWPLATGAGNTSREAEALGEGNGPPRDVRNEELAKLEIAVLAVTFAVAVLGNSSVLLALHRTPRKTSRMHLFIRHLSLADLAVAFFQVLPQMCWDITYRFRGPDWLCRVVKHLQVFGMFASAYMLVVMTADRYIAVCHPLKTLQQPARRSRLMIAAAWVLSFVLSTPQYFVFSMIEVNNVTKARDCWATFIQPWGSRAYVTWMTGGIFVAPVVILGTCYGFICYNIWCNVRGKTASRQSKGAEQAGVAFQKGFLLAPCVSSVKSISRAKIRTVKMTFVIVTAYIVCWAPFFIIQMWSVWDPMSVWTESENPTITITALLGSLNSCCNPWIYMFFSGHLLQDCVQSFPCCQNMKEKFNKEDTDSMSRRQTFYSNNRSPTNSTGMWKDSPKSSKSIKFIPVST

[3] = molecular target: T4, Vasopressin V1b receptor (Homo sapiens) (UniProt P47901); experiment: Displacement of [3H]-AVP from human vasopressin V1b receptor expressed in CHO cells at 10 uM after 30 mins; assay type: cell-based; method in brief: as §1
T4 sequence (whole entry): T1 sequence (P47901 whole entry)

Vasopressin V2 receptor [4] = molecular target: T2, Vasopressin V2 receptor; experiment: Displacement of [3H]-AVP from human vasopressin V2 receptor expressed in CHO cells after 30 mins; assay type: cell-based
Vasopressin V1a receptor [5] = molecular target: T3, Vasopressin V1a receptor; experiment: Displacement of [3H]-AVP from human vasopressin V1a receptor expressed in CHO cells after 30 mins; assay type: cell-based
Target sequence in this assay (P37288 whole entry): as the sequence (P37288 whole entry, looked up) above

[6] = Solubility of the compound in HEPES buffer at pH 7.4 after 24 hrs; assay type: physicochemical
Method in brief: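 Solubility measured in pH 7.4 HEPES buffer after 24 h incubation at 22 °C.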

Vasopressin V2 receptor [7] = molecular target: T2, Vasopressin V2 receptor; experiment: Antagonist activity at human vasopressin V2 receptor expressed in CHO cells assessed as inhibition of AVP-induced cAMP accumulation after 30 mins by TR-FRET based HTRF assay; assay type: functional, cell-based
Method in brief: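 CHO cells stably expressing human V2R, 5 × 10^3 per well on polyornithine, used 24 h after seeding. Incubated 30 min at 37 °C with compound (10−12 to 10−5 M) plus phosphodiesterase inhibitor RO 201724 0.1 mM. Antagonist mode run with 1 nM AVP. Cells lysed and cAMP read by HTRF (TR-FRET). Kact/Kinact from three independent experiments in triplicate, mean ± SEM.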

Oxytocin receptor = molecular target: T5, Oxytocin receptor (Homo sapiens, UniProt P30559); experiment: Displacement of [3H]-AVP from human oxytocin receptor expressed in CHO cells after 30 mins; assay type: cell-based
T5 sequence (P30559 whole entry): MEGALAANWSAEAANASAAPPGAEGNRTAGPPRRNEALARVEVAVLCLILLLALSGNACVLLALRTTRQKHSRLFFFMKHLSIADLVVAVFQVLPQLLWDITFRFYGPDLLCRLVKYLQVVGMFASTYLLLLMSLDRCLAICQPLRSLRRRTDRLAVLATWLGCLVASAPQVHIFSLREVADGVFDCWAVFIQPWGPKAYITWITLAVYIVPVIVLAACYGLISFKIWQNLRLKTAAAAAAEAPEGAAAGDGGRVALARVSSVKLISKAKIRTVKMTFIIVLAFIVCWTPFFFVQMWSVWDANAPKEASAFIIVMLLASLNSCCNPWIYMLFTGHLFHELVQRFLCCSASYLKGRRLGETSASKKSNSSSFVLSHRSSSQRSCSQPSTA

Vasopressin V2 receptor [8] = molecular target: T2, Vasopressin V2 receptor; experiment: Binding affinity to SNAP-tagged vasopressin V2 receptor expressed in HEK293 cells after 1 hr by TR-FRET assay; assay type: cell-based
Method in brief: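 HEK 293T cells electroporated with SNAP-tag–V2R and grown 48 h. Receptor labeled 1 h at 37 °C with SNAP-Lumi4-Tb (100 nM) or SNAP-RED (300 nM), then washed. Rising fluorescent-ligand concentrations added and incubated overnight at 4 °C. TR-FRET read with excitation 340 nm, emission 620/665 nm. Nonspecific binding taken with 10 μM unlabeled ligand. Kd from saturation, three experiments in triplicate.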

Homo sapiens = species: Homo sapiens; experiment: Selectivity ratio of Ki for human oxytocin receptor to Ki for human vasopressin V2 receptor
[9] = molecular target: T6, Muscarinic acetylcholine receptor M1 (Homo sapiens, UniProt P11229); experiment: Binding affinity to human muscarinic M1 receptor
T6 sequence (P11229 whole entry): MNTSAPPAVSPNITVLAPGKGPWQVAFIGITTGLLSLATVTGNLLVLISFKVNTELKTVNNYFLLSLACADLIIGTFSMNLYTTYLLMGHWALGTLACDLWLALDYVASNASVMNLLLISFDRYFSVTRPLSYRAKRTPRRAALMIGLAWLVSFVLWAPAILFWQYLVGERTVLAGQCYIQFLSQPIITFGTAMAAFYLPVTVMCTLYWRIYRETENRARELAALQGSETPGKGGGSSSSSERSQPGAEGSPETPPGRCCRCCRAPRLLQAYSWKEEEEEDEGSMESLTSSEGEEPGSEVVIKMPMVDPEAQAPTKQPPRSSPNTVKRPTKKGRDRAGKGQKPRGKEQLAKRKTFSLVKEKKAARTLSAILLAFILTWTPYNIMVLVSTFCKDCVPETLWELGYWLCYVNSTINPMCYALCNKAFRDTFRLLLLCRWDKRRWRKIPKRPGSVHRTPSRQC

[10] = molecular target: T7, Oxytocin receptor (Homo sapiens) (UniProt P30559); experiment: Displacement of [3H]-AVP from human oxytocin receptor expressed in CHO cells at 10 uM after 30 mins; assay type: cell-based; method in brief: as §1
T7 sequence (whole entry): T5 sequence (P30559 whole entry)

Compound | Ki (Vasopressin V1b receptor) [µM] | Activity (Vasopressin V2 receptor [1]) | inhibition (Vasopressin V1a receptor [2]) [%] | inhibition [3] [%] | Ki (Vasopressin V2 receptor [4]) [nM] | Ki (Vasopressin V1a receptor [5]) [µM] | solubility at 24 h [6] [µM] | Kb (Vasopressin V2 receptor [7]) [nM] | inhibition (Vasopressin V2 receptor [7]) | Ki (Oxytocin receptor) [nM] | Kd (Vasopressin V2 receptor [8]) [nM] | Ratio Ki (Homo sapiens) | Ki [9] [nM] | inhibition [10] [%]
CCN(CC)c1ccc2c(-c3ccc(S(=O)(=O)NCCOCCOCCOCCn4cc(CNC(=O)CCC(=O)NC5CCCN(C(=O)c6ccc(NC(=O)c7ccccc7C)cc6)c6ccccc65)nn4)cc3S(=O)(=O)[O-])c3ccc(=[N+](CC)CC)cc-3oc2c1 (stereo not given) | > 10 | inactive | < 50 | < 50 | 54.3 | > 10 | 3.4 (≈ 4.4 µg/mL) | 16.7 | Dose-dependent effect | 495 |  |  |  | 
CCN1/C(=C/C=C/C=C/C2=[N+](CC)c3ccc(S(=O)(=O)[O-])cc3C2(C)C)C(C)(CCCC(=O)NCCOCCOCCOCCOCCOCCOCCn2cc(CNC(=O)CCC(=O)NC3CCCN(C(=O)c4ccc(NC(=O)c5ccccc5-c5ccccc5)cc4)c4ccccc43)nn2)c2cc(S(=O)(=O)O)ccc21 (stereo not given) |  | inactive |  |  | 14.2 |  |  | 0.54 | Dose-dependent effect |  | 2.53 |  |  | 
CCN(CC)c1ccc2c(-c3ccc(S(=O)(=O)[O-])cc3S(=O)(=O)NCCOCCOCCOCCn3cc(CNC(=O)CCC(=O)NC4CCCN(C(=O)c5ccc(NC(=O)c6ccccc6C)cc5)c5ccccc54)nn3)c3ccc(=[N+](CC)CC)cc-3oc2c1 (stereo not given) | > 10 | inactive | < 50 | < 50 | 188 | > 10 |  | 164 | Dose-dependent effect | 307 |  |  |  | 
CCN(CC)c1ccc2c(-c3ccc(S(=O)(=O)[O-])cc3S(=O)(=O)NCCOCCOCCOCCn3cc(CNC(=O)CCC(=O)NC4CCCN(C(=O)c5ccc(NC(=O)c6ccccc6-c6ccccc6)cc5)c5ccccc54)nn3)c3ccc(=[N+](CC)CC)cc-3oc2c1 (stereo not given) | > 10 | inactive | < 50 | < 50 | 14.1 | > 10 |  | 2.12 | Dose-dependent effect | > 10000 |  |  |  | < 50

Further lines, results first:

Ki (Vasopressin V1b receptor) [µM] | Activity (Vasopressin V2 receptor [1]) | inhibition (Vasopressin V1a receptor [2]) [%] | inhibition [3] [%] | Ki (Vasopressin V2 receptor [4]) [nM] | Ki (Vasopressin V1a receptor [5]) [µM] | solubility at 24 h [6] [µM] | Kb (Vasopressin V2 receptor [7]) [nM] | inhibition (Vasopressin V2 receptor [7]) | Ki (Oxytocin receptor) [nM] | Kd (Vasopressin V2 receptor [8]) [nM] | Ratio Ki (Homo sapiens) | Ki [9] [nM] | inhibition [10] [%] | Compound
> 10 | inactive | < 50 | < 50 | 26.1 | > 10 |  | 0.78 | Dose-dependent effect | 665 | 11.1 | 25 |  |  | O=C(CCC(=O)NC1CCCN(C(=O)c2ccc(NC(=O)c3ccccc3-c3ccccc3)cc2)c2ccccc21)NCc1cn(CCOCCOCCOCCNC(=S)Nc2ccc(-c3c4ccc(=O)cc-4oc4cc(O)ccc34)c(C(=O)O)c2)nn1 (stereo not given)
> 10 | inactive |  | < 50 | 9.02 | 1.75 |  | 0.1 | Dose-dependent effect | 808 | 2.33 |  |  |  | CCN1/C(=C/C=C/C=C/C2=[N+](CC)c3ccc(S(=O)(=O)[O-])cc3C2(C)C)C(C)(CCCC(=O)NCCOCCOCCOCCn2cc(CNC(=O)CCC(=O)NC3CCCN(C(=O)c4ccc(NC(=O)c5ccccc5-c5ccccc5)cc4)c4ccccc43)nn2)c2cc(S(=O)(=O)O)ccc21 (stereo not given)
 |  |  |  |  |  |  |  |  |  |  |  | 8.8 |  | O=C(CCC1=[N+]2C(C=C1)Cc1ccc(-c3cccs3)n1[B-]2(F)F)NCCCCCCN1CCN(CC(=O)N2c3ccccc3C(=O)Nc3cccnc32)CC1 (stereo not given)
